Activity and inhibition data for five molecules are collected here from ChEMBL document CHEMBL5321214, “Targeting the multifaceted neurotoxicity of Alzheimer's disease by tailored functionalisation of the curcumin scaffold” (Eur J Med Chem, 2023).

Each structure is given as a SMILES string. Active and inactive are the calls of the source. The rule behind the calls is not given here.

Data set [1] has as its target Amyloid-beta precursor protein (Homo sapiens) (UniProt P05067). Kind of data set: Anti-oligomeric activity against Abeta42 (unknown origin) assessed as depletion of the formation of toxic HMW Abeta42 oligomers at 5 uM measured at day 7 from sample solubilization by capillary electrophoresis assay. Particulars: time 7.0 day. Put shortly: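 Aβ42 stock diluted to 221 μM in 20 mM sodium phosphate pH 7.4 containing compound (ethanol stocks 1.53 mM). Capillary electrophoresis: BGE 80 mM sodium phosphate pH 7.4, 30 mbar × 3 s hydrodynamic injection, +12 kV, 25 °C, 200 nm detection. Oligomers assigned by effective mobility; HMW oligomer peak quantified semiquantitatively as normalised area %.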

Data set [2] has as its system Microglia. As to the kind of experiment: Cytotoxicity against Sprague-Dawley rat microglial cells assessed as effect on cell viability at 1 to 20 uM incubated for 24 hrs by MTT assay. Particulars: dose 1-20 µM. The data set is classed as toxicity, cell-based. Put shortly:
(§1)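 Primary rat microglia, 6×10^4 cells/well, switched to serum-free medium 1 h before 24 h exposure (1–20 μM, DMSO ≤0.1%). MTT 0.18 mg/mL for 4 h at 37 °C, formazan dissolved in DMSO, absorbance 570 nm (reference 630 nm). Vehicle-treated cells = 100% viability.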
For orientation: Formazan colour is commonly taken as a measure of viable cells.

Data set [3] deals with Microglia. Kind of data set: Antiinflammatory activity against Sprague-Dawley rat microglial cells assessed as downregulation of NLRP3 mRNA expression at 10 uM pretreated with compound for 1 hr followed by LPS stimulation for 6 hrs by real-time PCR analysis. The data set is classed as functional, cell-based. Particulars: time 7.0 hrs. Put shortly: (§2)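 Primary cortical microglia (postnatal day 1 rat pups, shaken off mixed glial cultures, ~97% Iba1-positive). Compound (DMSO ≤0.1%) for 1 h, then 100 ng/mL ultra-pure E. coli LPS for 6 h. QIAzol RNA extraction, SuperScript IV reverse transcription, real-time PCR. Mean ± SEM, n = 3 in triplicate; one-way ANOVA, Holm-Sidak test.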
In general terms: Real-time PCR tracks product formation cycle by cycle.

Data set [4] addresses Keap1/Nrf2 (Homo sapiens) (UniProt Q16236+Q14145). Kind of data set: Activation of Keap1/Nrf2 in human SH-SY5Y cells assessed as Nrf2 nuclear translocation by measuring increase in nuclear to cytosolic Nrf2 ratio at 2.5 uM incubated for 3 hrs by western blot analysis. The data set is classed as cell-based. In outline: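 SH-SY5Y seeded 2×10^6 cells/dish, grown 24 h, then exposed 3 h at 37 °C, 5% CO2. Nuclear and cytosolic fractions immunoblotted for Nrf2, membranes stripped and reprobed for β-actin and lamin B1 as loading references. Mean ± SEM of three independent experiments; one-way ANOVA with Dunnett's test.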
In general terms: In western blotting, separated proteins are transferred to a membrane and probed.

For data set [5], the system named is SH-SY5Y. Kind of data set: Antioxidant activity in human SH-SY5Y cells assessed as reduction in intracellular ROS formation at 2.5 uM incubated for 24 hrs followed by incubation with t-BuOOH for 30 mins by H2DCF-DA staining based fluorescence analysis. The data set is classed as functional. Conditions: time 24.5 hrs. Put shortly: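 SH-SY5Y (2×10^4 cells/well) exposed to 2.5 μM for 24 h, loaded with H2DCF-DA 30 min at room temperature, probe removed, then challenged with 50 μM t-BuOOH 30 min at room temperature. Fluorescence ex 485/em 535 nm, expressed as % ROS increase. Three independent experiments; one-way ANOVA with Dunnett's test.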

The nature of data set [6]: Effect on IL-1 beta release in Sprague-Dawley rat microglial cells at 20 uM by ELISA. The data set is classed as toxicity, cell-based. Particulars: microglia. Put shortly: (§3)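 Primary cortical rat microglia in DMSO (≤0.1%) or vehicle for 1 h, then 100 ng/mL LPS for 24 h. TNF-α and IL-1β in culture medium by ELISA against standard curves (pg/mL), expressed as % of LPS-stimulated cultures. Mean ± SEM of 3 independent experiments; one-way ANOVA, Holm-Sidak test.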

Data set [7] has as its system Microglia. As to the kind of experiment: Antiinflammatory activity against Sprague-Dawley rat microglial cells assessed as inhibition of LPS-induced IL-1 beta production at 1 to 20 uM pretreated with compound for 1 hr followed by LPS stimulation for 24 hrs by ELISA. The data set is classed as functional, cell-based. Conditions: dose 1-20 µM, time 25.0 hrs. Put shortly: as §3

In data set [8] the test system is Microglia. Kind of data set: Antiinflammatory activity against Sprague-Dawley rat microglial cells assessed as downregulation of TNF-alpha mRNA expression at 10 uM pretreated with compound for 1 hr followed by LPS stimulation for 6 hrs by real-time PCR analysis. The data set is classed as functional, cell-based. Particulars: time 7.0 hrs. In outline: as §2
The test system of data set [9] is Microglia. As to the kind of experiment: Antiinflammatory activity against Sprague-Dawley rat microglial cells assessed as inhibition of LPS-induced TNF-alpha production at 1 to 20 uM pretreated with compound for 1 hr followed by LPS stimulation for 24 hrs by ELISA. The data set is classed as functional, cell-based. Conditions: dose 1-20 µM, time 25.0 hrs. Put shortly: as §3

Data set [10] has as its system Microglia. As to the kind of experiment: Antiinflammatory activity against Sprague-Dawley rat microglial cells assessed as downregulation of IL-1 beta mRNA expression at 10 uM pretreated with compound for 1 hr followed by LPS stimulation for 6 hrs by real-time PCR analysis. The data set is classed as functional, cell-based. Particulars: time 7.0 hrs. Put shortly: as §2

A short description of data set [11]: Effect on TNF-alpha release in Sprague-Dawley rat microglial cells at 20 uM by ELISA. The data set is classed as toxicity, cell-based. Conditions: microglia. Put shortly: as §3
For data set [12], the system named is SH-SY5Y. Kind of data set: Cytotoxicity against human SH-SY5Y cells assessed as effect on cell viability at 1.25 to 40 uM incubated for 24 hrs by MTT assay. The data set is classed as toxicity, cell-based. Conditions: dose 1.25-40 µM. Put shortly: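 SH-SY5Y, 2×10^4 cells/well, grown 24 h then exposed 24 h (1.25–40 μM) at 37 °C, 5% CO2. MTT 0.5 mg/mL in HBSS for 2 h, washed, formazan dissolved in isopropanol, read at 570 nm (reference 690 nm).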

For data set [13], the system named is SH-SY5Y. Kind of data set: Antioxidant activity in human SH-SY5Y cells assessed as increase in intracellular GSH level at 2.5 uM incubated for 24 hrs by […] fluorescence analysis. The data set is classed as functional. In outline: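 SH-SY5Y (2×10^4 cells/well) grown 24 h, then exposed to 2.5 μM for 24 h at 37 °C. Fluorescent probe added 30 min at 37 °C; read at ex 355/em 460 nm. GSH (μM) from a GSH standard curve. Mean ± SEM of three experiments; one-way ANOVA with Dunnett's test.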

Data set [14] deals with Microglia. Kind of data set: Antiinflammatory activity against Sprague-Dawley rat microglial cells assessed as inhibition of LPS-induced IL-1 beta production at 1 to 10 uM pretreated with compound for 1 hr followed by LPS stimulation for 24 hrs by ELISA. The data set is classed as functional, cell-based. Particulars: dose 1-10 µM, time 25.0 hrs. In outline: as §3
Data set [15] relates to Microglia. As to the kind of experiment: Antiinflammatory activity against Sprague-Dawley rat microglial cells assessed as inhibition of LPS-induced TNF-alpha production at 1 to 10 uM pretreated with compound for 1 hr followed by LPS stimulation for 24 hrs by ELISA. The data set is classed as functional, cell-based. Particulars: dose 1-10 µM, time 25.0 hrs. Put shortly: as §3

Data set [16] is described as follows: Effect on TNF-alpha release in Sprague-Dawley rat microglial cells at 10 uM by ELISA. The data set is classed as toxicity, cell-based. Conditions: microglia. Put shortly: as §3
The subject of data set [17] is Microglia. Kind of data set: Cytotoxicity against Sprague-Dawley rat microglial cells assessed as decrease in cell viability at 20 uM incubated for 24 hrs by MTT assay. The data set is classed as toxicity, cell-based. In outline:
as §1

Data set [18] in a line: Effect on IL-1 beta release in Sprague-Dawley rat microglial cells at 10 uM by ELISA. The data set is classed as toxicity, cell-based. Particulars: microglia. Put shortly:
as §3

Sequence of Amyloid-beta precursor protein (Homo sapiens) (P05067 whole entry): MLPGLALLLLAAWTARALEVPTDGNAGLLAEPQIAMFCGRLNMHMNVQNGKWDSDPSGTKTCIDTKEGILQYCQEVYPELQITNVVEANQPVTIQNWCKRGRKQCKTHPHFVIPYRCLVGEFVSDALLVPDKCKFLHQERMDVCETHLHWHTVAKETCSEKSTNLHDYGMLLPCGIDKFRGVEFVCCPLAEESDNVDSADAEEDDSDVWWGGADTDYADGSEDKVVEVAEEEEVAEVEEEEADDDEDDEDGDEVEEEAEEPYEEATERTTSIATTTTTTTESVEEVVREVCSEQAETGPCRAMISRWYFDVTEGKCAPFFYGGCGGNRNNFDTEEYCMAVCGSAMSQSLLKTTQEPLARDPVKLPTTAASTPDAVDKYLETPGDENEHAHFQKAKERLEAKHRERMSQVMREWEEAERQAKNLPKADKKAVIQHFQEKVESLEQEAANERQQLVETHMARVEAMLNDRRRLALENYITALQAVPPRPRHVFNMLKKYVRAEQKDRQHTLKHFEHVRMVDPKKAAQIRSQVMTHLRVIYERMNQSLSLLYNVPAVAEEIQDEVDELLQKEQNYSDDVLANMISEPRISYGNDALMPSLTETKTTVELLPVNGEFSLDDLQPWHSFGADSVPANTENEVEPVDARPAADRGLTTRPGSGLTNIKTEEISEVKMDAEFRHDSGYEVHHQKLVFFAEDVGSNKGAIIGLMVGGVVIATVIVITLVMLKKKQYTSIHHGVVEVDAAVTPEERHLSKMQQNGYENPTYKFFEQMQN
Sequence of Keap1/Nrf2 (Homo sapiens) (Q14145 whole entry, looked up): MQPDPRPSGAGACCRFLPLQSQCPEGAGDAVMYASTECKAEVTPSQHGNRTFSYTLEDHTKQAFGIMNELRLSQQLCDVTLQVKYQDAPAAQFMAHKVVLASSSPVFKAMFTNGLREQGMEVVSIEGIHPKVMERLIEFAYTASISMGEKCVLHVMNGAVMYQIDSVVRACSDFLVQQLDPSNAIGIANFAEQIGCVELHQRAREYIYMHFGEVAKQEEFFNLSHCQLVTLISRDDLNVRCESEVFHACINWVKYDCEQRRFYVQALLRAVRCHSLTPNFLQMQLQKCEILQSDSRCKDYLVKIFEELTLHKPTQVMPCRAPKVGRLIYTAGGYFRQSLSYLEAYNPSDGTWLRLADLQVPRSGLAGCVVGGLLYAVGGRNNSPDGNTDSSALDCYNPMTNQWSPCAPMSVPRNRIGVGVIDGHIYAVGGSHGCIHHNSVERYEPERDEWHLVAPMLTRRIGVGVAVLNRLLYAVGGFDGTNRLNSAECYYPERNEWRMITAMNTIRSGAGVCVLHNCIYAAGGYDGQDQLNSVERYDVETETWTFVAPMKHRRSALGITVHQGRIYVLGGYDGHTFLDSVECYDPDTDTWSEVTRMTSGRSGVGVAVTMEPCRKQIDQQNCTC
Sequence of Keap1/Nrf2 (Homo sapiens) (Q16236 whole entry, looked up): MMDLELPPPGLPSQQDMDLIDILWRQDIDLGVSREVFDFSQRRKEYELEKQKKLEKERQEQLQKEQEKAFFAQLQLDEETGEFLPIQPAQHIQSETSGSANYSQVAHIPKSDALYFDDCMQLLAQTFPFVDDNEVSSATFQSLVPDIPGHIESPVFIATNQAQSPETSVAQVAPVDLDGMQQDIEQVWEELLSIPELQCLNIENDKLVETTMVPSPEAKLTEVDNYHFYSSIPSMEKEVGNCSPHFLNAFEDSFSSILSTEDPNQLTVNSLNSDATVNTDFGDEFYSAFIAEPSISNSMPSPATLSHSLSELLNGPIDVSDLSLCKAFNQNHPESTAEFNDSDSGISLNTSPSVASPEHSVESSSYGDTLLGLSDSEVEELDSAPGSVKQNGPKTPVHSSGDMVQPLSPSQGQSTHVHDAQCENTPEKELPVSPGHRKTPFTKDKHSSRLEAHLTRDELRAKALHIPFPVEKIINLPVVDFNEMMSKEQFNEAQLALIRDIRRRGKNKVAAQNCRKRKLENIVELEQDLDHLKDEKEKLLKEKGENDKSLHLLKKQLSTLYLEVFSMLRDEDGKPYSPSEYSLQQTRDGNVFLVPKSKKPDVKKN

Consider `CCOC(=O)C/C(C(=O)/C=C/c1ccc(OC)cc1)=C(O)\C=C\c1ccc(OC)cc1`, for which the result in [1] and in [4] was inactive. The Activity result (in the data set with Microglia [2]; in data set [6]; in data set [11]; in the data set with SH-SY5Y [12]) was “Non-Toxic” throughout. Moreover, the result with Microglia [3], in the data set on Microglia [7], in the data set with Microglia [8], with Microglia [9], with Microglia [10] and in the data set with SH-SY5Y [13] was Active. Besides, the inhibition – broadly, the relative decrease from the control value, in per cent – at 2.5 µM in the data set on SH-SY5Y [5] came out at 38%.

`COc1cc(/C=C/C(=O)CC(=O)/C=C/c2ccc(O)c(OC)c2)ccc1O` [CURCUMIN]: the result (with Microglia [14]; in data set [1]; in the data set on Microglia [3]; in the data set on Microglia [8]; in the data set with Microglia [15]; in the data set with Microglia [10]) was Active. Moreover, the Activity result in data set [16] is recorded as “Non-Toxic”; in the data set on Microglia [17], “Toxic”; in data set [18], “Non-Toxic”.

Take `COc1ccc(/C=C/C(=O)/C=C(O)/C=C/c2ccc(OC)cc2)cc1`: the outcome (in data set [1]; in the data set with Microglia [3]; in [4]; in the data set with SH-SY5Y [5]; with Microglia [7]; in the data set with Microglia [8]) was inactive. In addition, the result in the data set on Microglia [9], in the data set on Microglia [10] and in the data set with SH-SY5Y [13] was inactive. The Activity entry (in the data set on Microglia [2]; in [6]; in [11]; in the data set with SH-SY5Y [12]) was “Non-Toxic” throughout.

Take `COc1ccc(/C=C/C(=O)/C(CC(=O)OC(C)(C)C)=C(O)/C=C/c2ccc(OC)cc2)cc1`: the outcome with Microglia [14] and with Microglia [15] was Active. Moreover, the Activity entry is “Non-Toxic” in [16], “Toxic” in the data set on Microglia [17] and “Non-Toxic” in [18].

As for `COc1ccc(/C=C/C(=O)/C(CC(=O)O)=C(O)/C=C/c2ccc(OC)cc2)cc1` (mixture of isomers), the Activity result (in the data set with Microglia [2]; in data set [6]; in data set [11]) was “Non-Toxic” in each case. The result with Microglia [7] and in the data set on Microglia [9] was inactive.
